# Measurements from ChEMBL document CHEMBL1145532, “Role of peptide hydrophobicity in the mechanism of action of alpha-helical antimicrobial peptides” (Antimicrob Agents Chemother, 2007).
# How the values were obtained:
# Pseudomonas aeruginosa [1] = experiment: Antimicrobial activity against Pseudomonas aeruginosa PAO1; assay type: functional
# Method in brief: (§1)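 Microtiter broth dilution in brain heart infusion (BHI). Cells were grown overnight at 37°C in BHI broth and diluted in the same medium. Serial peptide dilutions were inoculated to a final 5 x 10^5 CFU/ml and incubated at 37°C for 24 h. The MIC is the lowest peptide concentration that inhibited growth.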
# Pseudomonas aeruginosa [2] = experiment: Antimicrobial activity against Pseudomonas aeruginosa WR5; assay type: functional; method in brief: as §1
# Pseudomonas aeruginosa [3] = experiment: Antimicrobial activity against Pseudomonas aeruginosa PAK; assay type: functional; method in brief: as §1
# Pseudomonas aeruginosa [4] = experiment: Antimicrobial activity against Pseudomonas aeruginosa PA14; assay type: functional; method in brief: as §1
# Pseudomonas aeruginosa [5] = experiment: Antimicrobial activity against Pseudomonas aeruginosa M2; assay type: functional; method in brief: as §1
# Pseudomonas aeruginosa [6] = experiment: Antimicrobial activity against Pseudomonas aeruginosa CP204; assay type: functional; method in brief: as §1
# [7] = Toxicity against human erythrocytes assessed as hemolysis after 18 hrs; assay type: cell-based; settings: erythrocyte
# Method in brief: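 Unlysed cells were removed by centrifugation (800 x g), and hemoglobin release was read at 570 nm. The MHC is the maximal concentration causing no hemolysis. Control was 1% erythrocytes without peptide.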
# [8] = Toxicity against human erythrocytes assessed as increase in hemolytic activity after 18 hrs relative to V13KL peptide; assay type: cell-based; settings: erythrocyte
# [9] = Toxicity against human erythrocytes assessed as hemolysis at 500 ug/ml after 18 hrs; settings: erythrocyte
Compound,MIC (Pseudomonas aeruginosa [1]),MIC (Pseudomonas aeruginosa [2]),MIC (Pseudomonas aeruginosa [3]),MIC (Pseudomonas aeruginosa [4]),MIC (Pseudomonas aeruginosa [5]),MIC (Pseudomonas aeruginosa [6]),Maximal concentration causing no hemolysis (MHC) [7],Activity [8],Activity [9]
CC[C@H](C)[C@H](NC(=O)[C@H](CC(C)C)NC(=O)[C@H](CCCCN)NC(=O)[C@H](CC(C)C)NC(=O)[C@H](C)NC(=O)[C@@H](NC(=O)[C@H](Cc1c[nH]cn1)NC(=O)[C@H](CC(C)C)NC(=O)[C@@H](NC(=O)[C@@H](NC(=O)[C@H](CCCCN)NC(=O)[C@H](CCCCN)NC(=O)[C@H](CC(C)C)NC(=O)[C@H](CO)NC(=O)[C@H](CCCCN)NC(=O)[C@H](Cc1ccccc1)NC(=O)[C@@H](NC(=O)[C@H](CCCCN)NC(=O)[C@H](CC(C)C)NC(=O)[C@H](Cc1ccccc1)NC(=O)[C@H](CO)NC(=O)[C@H](CCCCN)NC(=O)[C@H](Cc1c[nH]c2ccccc12)NC(=O)[C@H](CCCCN)NC(C)=O)[C@@H](C)O)[C@@H](C)O)C(C)C)[C@@H](C)O)C(=O)N[C@@H](CO)C(=O)N[C@@H](CO)C(N)=O,15.6 µg/mL,250 µg/mL,15.6 µg/mL,62.5 µg/mL,31.3 µg/mL,7.8 µg/mL,15.6 µg/mL,16,
CC[C@H](C)[C@H](NC(=O)[C@H](C)NC(=O)[C@H](CCCCN)NC(=O)[C@H](CC(C)C)NC(=O)[C@H](C)NC(=O)[C@@H](NC(=O)[C@H](Cc1cnc[nH]1)NC(=O)[C@H](CC(C)C)NC(=O)[C@@H](NC(=O)[C@@H](NC(=O)[C@H](CCCCN)NC(=O)[C@H](CCCCN)NC(=O)[C@H](C)NC(=O)[C@H](CO)NC(=O)[C@H](CCCCN)NC(=O)[C@H](Cc1ccccc1)NC(=O)[C@@H](NC(=O)[C@H](CCCCN)NC(=O)[C@H](CC(C)C)NC(=O)[C@H](Cc1ccccc1)NC(=O)[C@H](CO)NC(=O)[C@H](CCCCN)NC(=O)[C@H](Cc1c[nH]c2ccccc12)NC(=O)[C@H](CCCCN)NC(C)=O)[C@@H](C)O)[C@@H](C)O)C(C)C)[C@@H](C)O)C(=O)N[C@@H](CO)C(=O)N[C@@H](CO)C(N)=O,31.3 µg/mL,250 µg/mL,125 µg/mL,62.5 µg/mL,31.3 µg/mL,7.8 µg/mL,250 µg/mL,1,Non-toxic
CC[C@H](C)[C@H](NC(=O)[C@H](C)NC(=O)[C@H](CCCCN)NC(=O)[C@H](CC(C)C)NC(=O)[C@H](C)NC(=O)[C@@H](NC(=O)[C@H](Cc1c[nH]cn1)NC(=O)[C@H](CC(C)C)NC(=O)[C@@H](NC(=O)[C@@H](NC(=O)[C@H](CCCCN)NC(=O)[C@H](CCCCN)NC(=O)[C@H](CC(C)C)NC(=O)[C@H](CO)NC(=O)[C@H](CCCCN)NC(=O)[C@H](Cc1ccccc1)NC(=O)[C@@H](NC(=O)[C@H](CCCCN)NC(=O)[C@H](CC(C)C)NC(=O)[C@H](Cc1ccccc1)NC(=O)[C@H](CO)NC(=O)[C@H](CCCCN)NC(=O)[C@H](Cc1c[nH]c2ccccc12)NC(=O)[C@H](CCCCN)NC(C)=O)[C@@H](C)O)[C@@H](C)O)C(C)C)[C@@H](C)O)C(=O)N[C@@H](CO)C(=O)N[C@@H](CO)C(N)=O,15.6 µg/mL,62.5 µg/mL,31.3 µg/mL,31.3 µg/mL,15.6 µg/mL,15.6 µg/mL,31.3 µg/mL,8,
Ac-KWKSFAKTFKSAKKTVLHTAAKAISS-NH2,500 µg/mL,> 500 µg/mL,> 500 µg/mL,> 500 µg/mL,> 500 µg/mL,> 500 µg/mL,1000 µg/mL,0.3,
Ac-KWKSFAKTFKSAKKTVLHTALKAISS-NH2 [listing 1 of 2 here],,,,,,,1000 µg/mL,0.3,
Ac-KWKSFAKTFKSAKKTVLHTALKAISS-NH2 [listing 2 of 2 here],125 µg/mL,250 µg/mL,250 µg/mL,500 µg/mL,250 µg/mL,125 µg/mL,,,
Ac-KWKSFLKTFKSAKKTVLHTALKLISS-NH2 [listing 1 of 2 here],,,,,,,62.5 µg/mL,4,
Ac-KWKSFLKTFKSAKKTVLHTALKLISS-NH2 [listing 2 of 2 here],31.3 µg/mL,62.5 µg/mL,62.5 µg/mL,31.3 µg/mL,31.3 µg/mL,15.6 µg/mL,,,
